Reference: PubChem BioAssay
Activity calls are given as the source filed them. Unless noted, no stated cut-off is given here; in the data, active means inhibition above about 30%; inactive means the rest.

How the values were obtained:
[1] = reduced viability of SK-BR-3 breast cancer cells – cell-based, 24 h, human, pilot screen (AID 572;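 active means viability at or below 10% of carrier control in both of two separate runs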;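 further: compound exposure lasted between 18 and 24 h rather than exactly 24 h; 100% = carrier-treated control wells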); details: SK-BR-3 viability, CellTiter-Glo luminescence, at 10 µM, stronger effect = lower value
[2] = HUVEC growth inhibition – cell-based, human, primary screen (AID 575;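 active means viability at or below 30% in both replicate assays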;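 further: 100% = median of untreated cell wells with 0.1% DMSO on each plate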); details: HUVEC proliferation, CellTiter-Glo luminescence, 72 h; at 10 µM; stronger effect = lower value
How it was run: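 Test system: HUVEC primary cells. Quantity: 1250 endothelial cells in each well. Dosing: single-point 10 µM, DMSO 0.1% final. Incubation: 72 h treatment at 37 °C. Measured by: CTG luminescence. Control set: DMSO cell controls and MePR drug controls. Plate: collagen-coated 384-well format.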

[3] = H69AR cell proliferation blockers – human, duplicate replicates, primary screen (AID 580;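 active means viability at or under a set limit in both replicates, limit being median viability minus 3 SD, cut at about 48% in these data, passing the limit was not always enough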;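 further: 100% = mean luminescence of untreated wells and 0% = no signal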); details: H69AR lung tumor cells viability, ATP luminescence, 72 h; at 10 µM; stronger effect = lower value
[4] = MRP1 drug-resistance reversers in H69AR cells – cell-based, doxorubicin co-treatment, pilot screen (AID 601;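 active means viability loss from added drug above about 55%, and viability with drug at most 40%, in both replicates, limit read from the data, passing the limit was not always enough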); details: CellTiter-Glo, 72 h, at 10 µM; for differential viability (reversal): stronger effect = higher value
[5] = yeast transport mutant growth inhibition pilot in 384-well plates, post-Golgi transport modulator project (AID 636; in the data active means inhibition above about 31%); details: absorbance 615 nm, about 18 h, stronger effect = higher value
[6] = growth suppression of yeast trafficking mutant, preliminary HTS, modulators of trafficking downstream of Golgi apparatus project, 1536-format plate, OD 615 nm (AID 637); details: yeast transport mutant growth, absorbance 615 nm, 18 h; stronger effect = higher value
[7] = H69AR cells + 2 uM doxorubicin, measured here: viability with 2 uM doxorubicin, stronger effect = lower value
[8] = H69AR cells, compound alone cytotoxicity

| Structure (SMILES) | viability [1] | viability [2] | viability [3] | differential viability (reversal) ([4]; H69AR cells + 2 uM doxorubicin) | viability [4, 7] | viability [4, 8] | inhibition [5] | inhibition [6] |
| --- | --- | --- | --- | --- | --- | --- | --- | --- |
| C=COCCNC(=O)Nc1ccc(Cl)c(Cl)c1 | 91% (inactive) | 101% (inactive) | 91.1% (inactive) | -3.01% (inactive) | 94.1% | 91.1% | 2.16% (inactive) | -1.09% (inactive) |
| O=C(CSc1nc2ccccc2o1)NC(=O)NCc1ccco1 | 92% (inactive) | 96.3% (inactive) | 89.3% (inactive) | 3.28% (inactive) | 86.1% | 89.3% | -3.51% (inactive) | -1.27% (inactive) |
| CCOc1cc(/C=N/n2cnnc2)cc(Br)c1O | 104% (inactive) | 103% (inactive) | 83.3% (inactive) | -8.45% (inactive) | 91.8% | 83.3% | -2.37% (inactive) | 8.33% (inactive) |
| CCOc1nc(-c2ccccc2)ccc1-c1noc(-c2ccc(OC)c(OC)c2)n1 | 68% (inactive) | 85.1% (inactive) | 67.1% (inactive) | -4.04% (inactive) | 71.2% | 67.1% | -1.43% (inactive) | -4.43% (inactive) |
| COc1ccccc1NC(=O)NCc1ccc2c(c1)OCO2 | 87% (inactive) | 101% (inactive) | 93% (inactive) | -1.33% (inactive) | 94.4% | 93% | -4.13% (inactive) | -3.82% (inactive) |
| O=S1(=O)CCN2C(=N1)SC1=C2CCN(Cc2ccccc2)C1 | 106% (inactive) | 96.7% (inactive) | 89% (inactive) | -1.18% (inactive) | 90.2% | 89% | -9.04% (inactive) | 3.09% (inactive) |
| COc1ccc(-n2c(SCC(N)=O)nc3sc4c(c3c2=O)CCN(C)C4)cc1 | 126% (inactive) | 93.5% (inactive) | 101% (inactive) | -9.52% (inactive) | 111% | 101% | 6.16% (inactive) | -1.94% (inactive) |
| CCOC(=O)C1=C(N)OC2=C(C(=O)CC(C)(C)C2)C1c1ccco1 (stereo not given) | 90% (inactive) | 97.3% (inactive) | 87.8% (inactive) | 3.79% (inactive) | 84% | 87.8% | 1.04% (inactive) | 3.28% (inactive) |
| NS(=O)(=O)c1ccc(CCNC(=O)CCC2COc3ccccc3O2)cc1 (stereo not given) | 90% (inactive) | 105% (inactive) | 95.8% (inactive) | 8.33% (inactive) | 87.5% | 95.8% | -5.62% (inactive) | 0.16% (inactive) |
| Cc1ccc(NC(=O)CSC2=C(C#N)C(c3ccc4c(c3)OCO4)CC(=O)N2)cc1C (stereo not given) | 64% (inactive) | 92.9% (inactive) | 88.6% (inactive) | -4.82% (inactive) | 93.4% | 88.6% | 7.7% (inactive) | -2.55% (inactive) |
| Nc1ncnc2c1ncn2[C@@H]1O[C@H](CO)[C@@H](O)[C@H]1O | 105% (inactive) | 93.9% (inactive) | 113% (inactive) | 25.9% (inactive) | 87% | 113% | -2.47% (inactive) | 0.33% (inactive) |
| CCC(CC)n1[nH]c(=O)c2c(C)cc(C)nc21 | 81% (inactive) | 103% (inactive) | 105% (inactive) | 14.5% (inactive) | 90.5% | 105% | -5.14% (inactive) | -6% (inactive) |
| COc1cc(-c2nc(S(=O)(=O)c3ccc(C)cc3)c(N(C)C)o2)cc(OC)c1OC | 71% (inactive) | 93.2% (inactive) | 87.9% (inactive) | 1.51% (inactive) | 86.3% | 87.9% | -8.4% (inactive) | -1.09% (inactive) |
| C=CCOC(=O)CC(NC(=O)c1ccccc1)c1ccccc1 (stereo not given) | 110% (inactive) | 108% (inactive) | 105% (inactive) | 19.7% (inactive) | 85.3% | 105% | -3.73% (inactive) | -5.45% (inactive) |
| CC1(C)Cc2c(c(=S)nc(-c3ccccc3)n2CCO)CO1 | 111% (inactive) | 106% (inactive) | 87.6% (inactive) | -4.25% (inactive) | 91.9% | 87.6% | -1.43% (inactive) | -6.72% (inactive) |
